beta cell repl = MIN6 beta-cell proliferation induction; hit rate 0.29% among 330,000; AID 2380; MIN6 cells proliferation, ATPlite luminescence, 48 h; cells starved in 0.2% serum; 100% = growth in 10% serum; proliferation, % at 10 µM;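 active = compounds whose signal lies at least 3.5 SD above the mean of all wells on their plate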;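 also: 0% = DMSO-treated cells in low-serum medium and 100% = 10% serum control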
PPC-1+TRAIL kill = PPC-1 cancer cell killing with TRAIL present. PPC-1 cells + TRAIL, ATPLite viability luminescence. cell killing (% activity), % at 4 µM or 5 µM. hit rate 0.41% among 220,000. AID 1443;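 active = cell killing above 50% in the first pass at 4 µM, then a duplicate retest at 5 µM averaging 50% or more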;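 also: plate controls were cells with TRAIL plus DMSO for no effect and medium-only wells lacking cells for full effect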
C8 TRAIL sens = caspase-8 TRAIL sensitization. NB7+C8 cells + TRAIL, ATPlite viability luminescence. inhibition (viability loss, TRAIL sensitization), % at 10 µM. hit rate 1% among 360,000;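 active = compounds causing at least 50% loss of cell viability in the single-dose screen, relative to plate controls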
FLuc stim CS = affects firefly luciferase, flagging false hits in luciferase stimulation screens; 200,000 tested, under 10 active; activation factor at 10 µM; AID 1027; ATPlite luciferase biochemical, luminescence, 10 min; 0 = ATP-free wells, 1 = DMSO control;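 active = luciferase activation factor, scaled between plate controls, of at least 2 with compound at 10 µM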
Target sequence (P08659 whole entry, looked up): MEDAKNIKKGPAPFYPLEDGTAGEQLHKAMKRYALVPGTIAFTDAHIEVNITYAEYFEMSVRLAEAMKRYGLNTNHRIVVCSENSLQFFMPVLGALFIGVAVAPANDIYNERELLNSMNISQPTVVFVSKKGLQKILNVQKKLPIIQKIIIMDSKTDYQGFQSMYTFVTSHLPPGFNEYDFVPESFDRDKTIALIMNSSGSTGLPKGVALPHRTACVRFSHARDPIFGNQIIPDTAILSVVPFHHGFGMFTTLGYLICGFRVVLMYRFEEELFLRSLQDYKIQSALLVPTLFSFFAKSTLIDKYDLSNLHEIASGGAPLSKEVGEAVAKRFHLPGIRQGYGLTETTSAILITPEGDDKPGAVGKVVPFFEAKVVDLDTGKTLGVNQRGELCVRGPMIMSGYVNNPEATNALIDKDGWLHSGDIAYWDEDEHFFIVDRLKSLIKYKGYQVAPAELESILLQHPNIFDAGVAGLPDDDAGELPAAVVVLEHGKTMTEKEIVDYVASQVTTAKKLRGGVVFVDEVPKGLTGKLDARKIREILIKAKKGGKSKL
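Assay system: Luciferase/luciferin detection reagent, cell-free biochemical luciferase assay / Also added: ATP substrate / Schedule: 10 min at ambient temperature / Measured by: luminescence measurement of luciferase light output / Benchmarks: low control with PBS replacing ATP, high control enzyme plus ATP without compound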
iPSC survival up = enhancers of human iPSC single-cell survival; hiPSC single-cell survival, ATPlite luminescence; 100% = ROCK inhibitor wells, 0% = DMSO; survival enhancement, % at 20 µM; hit rate 0.044% among 360,000; in the data active = survival enhancement above about 18%;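 also: cells exposed to compounds for 16 hours before the ATP read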
FLuc inh counter = Photinus pyralis luciferase inhibition counter-screen; P08659; ATPLite firefly luciferase biochemical luminescence, 10 min; inhibition, % at 10 µM; hit rate 1.5% among 200,000;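 active = inhibition above about 50% when tested at 10 µM, limit read from the data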
Numbers without * were called inactive; nt = no result given. Shown are actives, neighbours in structure and some others; about 1.8% of the full set was active somewhere.

SMILES | beta cell repl | PPC-1+TRAIL kill | C8 TRAIL sens | FLuc stim CS | iPSC survival up | FLuc inh counter
COc1cccc(N(CC(=O)NCC2CCCO2)C(=O)CNS(=O)(=O)c2ccccc2)c1 (centres undefined) | 8.4* | 4 | -1 | 1.1 | 2 | -6
Clc1ccc(-c2nc3ccncc3[nH]2)cc1 | -4 | 34 | 42 | 0.3 | -2 | 73*
O=C(COC(=O)c1ccccc1[N+](=O)[O-])NCCCc1ccccc1 | -1 | nt | -10 | nt | 0 | nt
COc1ccc(CNC(=O)CCCn2nc(C)c3c(C)n(-c4ccccc4)nc3c2=O)cc1 | 1 | nt | -1 | nt | 1 | nt
CC(C)c1ccc(OCc2cccc(C(=O)N/N=C/c3cccnc3)c2)cc1 | nt | 64* | 53* | 0.6 | -3 | 42
N/C(=N\OC(=O)c1cccc(Cl)c1)c1cccnc1 | -3 | 21 | 64* | 0.3 | -2 | 68*
Cc1cc2nc(-c3ccc(SCC(=O)Nc4ccc5c(c4)OCCO5)nc3)[nH]c2cc1C | -4 | 46 | 67* | 0.2 | -2 | 81*
COCCN=C1NN=C(c2cc(C)n(CC3CCCO3)c2C)CS1 (centres undefined) | -4 | -7 | -6 | 0.8 | 0 | 25
Cc1ccc2c(c1)cc1c(=O)n(CC(=O)NCc3ccccn3)nc(C)n12 | 1 | nt | 7 | nt | 0 | nt
Cc1cc(NC(=O)c2ccccc2)cc(NC(=O)c2ccccc2)c1C | -1 | nt | 14 | nt | -1 | nt
Cc1cc(C)n(-c2nnc(NC(C)(C)C)nn2)n1 | -3 | -1 | 11 | 0.5 | 1 | 53*
CCOc1ccc(CCNC(=O)COc2cc(=O)n(C)c3ccccc23)cc1OCC | 0 | 1 | -5 | 1 | -1 | 3
Clc1ccccc1-c1nnc(-c2ccc3c(c2)OCO3)o1 | -5 | 47 | 56* | 0.2 | -2 | 80*
CCc1nnc(NC(=O)CSc2ccc(-c3ccc(-n4cccn4)cc3)nn2)s1 | -4 | nt | 77* | nt | 0 | nt
O=C(CSc1ncccc1-c1nc2ccccc2[nH]1)NC1CC1 | 0 | 4 | 11 | 1 | -2 | 1
COc1cccc(-c2cc(N3CCN(C(=O)c4ccoc4)CC3)n3nc(-c4cccc(Cl)c4)cc3n2)c1 | nt | nt | 48 | nt | 2 | nt
CC(C)(C)CC(=O)O/N=C(\N)c1ccccn1 | -2 | 25 | 36 | 0.5 | -1 | 51*
Cc1cc(C(=O)NC2CCCCC2)c(C)n1-c1ccc(F)cc1 | -1 | 6 | 21 | 0.5 | -1 | 51*
CN(CC(=O)Nc1ccc(F)cc1)C(=O)CN1C(=O)c2cccc([N+](=O)[O-])c2C1=O | 2 | nt | -19 | nt | 1 | nt
Cc1cc(C)c2sc(N(CCCN(C)C)C(=O)c3ccc(S(=O)(=O)N(C)C4CCCCC4)cc3)nc2c1 | -7 | nt | 76* | nt | 0 | nt
Cc1cc2c(cc1C)NC(=O)C(C)CN2 (centres undefined) | nt | nt | -5 | nt | -1 | nt
CC(=O)Nc1cccc(C(=O)/C=C/c2ccc(/C=C/C(=O)c3cccc(NC(C)=O)c3)cc2)c1 | -5 | 49 | nt | 1 | nt | -4
CN(C)c1cc(Nc2ccc(O)cc2)c([N+](=O)[O-])c2nonc12 | -3 | 0 | -6 | nt | 0 | nt
N/C(=N\OC(=O)c1ccc(Cl)cc1Cl)c1ccncc1 | -2 | 4 | 37 | nt | -1 | nt
COc1ccc(-c2cc(=O)c3ccccc3n2C)cc1 | -1 | 16 | 40 | 1 | -2 | -2
SMILES | beta cell repl | PPC-1+TRAIL kill | C8 TRAIL sens | FLuc stim CS | iPSC survival up | FLuc inh counter
Clc1ccc(N/N=C/c2cccnc2)cc1 | 0 | -8 | 13 | 0.9 | 0 | 8
CS(=O)(=O)c1ccc2nc(NC(=O)c3cccc([N+](=O)[O-])c3)sc2c1 | -4 | nt | 62* | nt | -1 | nt
COc1ccc(/C=C2\CCc3ccccc3C2=O)cc1O | -7 | nt | 66* | nt | 0 | nt
COc1ccc(C2=Nc3ccccc3N(C(=O)c3ccc(C(F)(F)F)cc3)C2C(=O)Nc2c(C)cccc2C)cc1 (centres undefined) | nt | nt | -10 | nt | nt | nt
Cc1ccc(NC(=O)c2cnn(-c3ccccc3)c2C)cc1 | -3 | nt | 45 | nt | 0 | nt
C=CCN1C(=O)C(CC(=O)Nc2ccccc2)S/C1=N/c1nccs1 (centres undefined) | -1 | 8 | -17 | nt | 0 | nt
OCC1OC(n2cnc3c(NCc4ccco4)ncnc32)C(O)C1O (centres undefined) | nt | nt | 59* | nt | -4 | nt
C=CCn1c(C)cc(C(=O)CN2C(=O)c3ccccc3S2(=O)=O)c1C | -6 | nt | 83* | nt | 0 | nt
Cc1c(C)c2cc(Cl)c(OCC(=O)Nc3ccccn3)cc2oc1=O | nt | nt | -7 | nt | 1 | nt
CCOC(=O)c1ccc(NC(=O)CSc2nc(N3CCOCC3)nc(N3CCOCC3)n2)cc1 | 0 | nt | 11 | nt | 0 | nt
Cc1ccc2nc(-c3ccc(SCC(=O)Nc4nnc(C)s4)nc3)[nH]c2c1 | 0 | 21 | 54* | 0.4 | -3 | 56*
O=C(O)c1cc(N/N=C/c2ccc3c(c2)OCCO3)ccc1Cl | nt | 6 | -13 | 0.4 | 3 | 56*
COc1ccc2sc(-c3ccc(N(C)C)cc3)c(C#Cc3cncn3C)c2c1 | -6 | nt | 24 | nt | -1 | nt
CCOC(=O)c1ccc(NC(=O)c2c(Cl)cc(C)nc2C)cc1 | -2 | nt | 21 | nt | 1 | nt
CC(C)(C)OC(=O)N/N=C\c1cccnc1 | -3 | 42 | 49 | 0.2 | -3 | 78*
N#C/C(=C/c1ccco1)c1nc2ccccc2s1 | 0 | 25 | 42 | 0.3 | -3 | 70*
COc1ccccc1N1CCN(Cc2ccc(O)c3ncccc23)CC1 | -6 | 31 | 65* | 1 | -1 | -4
COc1cc(NC(=O)CN2CCCCCC2)cc(OC)c1 | 1 | nt | -4 | nt | 0 | nt
C=C(C)CSc1nnc2n(Cc3ccccc3)c(=O)c3c4c(sc3n12)CCC4 | nt | 9 | 85* | 1 | -4 | -3
Cc1ccc(/C=N/c2sc3c(c2C#N)CCC3)o1 | 1 | 28 | 2 | 0.3 | -1 | 74*
Oc1cccc(/C=N/Nc2cccc3cccnc23)c1 | -5 | 33 | 54* | 0.2 | -3 | 81*
O=C(Nc1nc2c(F)cccc2s1)c1ccco1 | -4 | nt | 32 | nt | -2 | nt
COc1ccc2c(c1OC)C(=O)OC2Nc1nc(-c2ccc(-c3ccccc3)cc2)cs1 (centres undefined) | -5 | 36 | 62* | 0.3 | -3 | 74*
CCS(=O)(=O)c1nc(S(=O)(=O)c2ccc(Cl)cc2)c(N2CCC(C(N)=O)CC2)s1 | 3 | nt | 6 | nt | 0 | nt
O=C(Nc1ccc(OC(=O)c2ccco2)cc1)c1ccco1 | 2 | 34 | 10 | 0.3 | -2 | 66*

Screens from PubChem.
